Key:
Hepatitis B virus [1] = test: Antiviral activity against HBV infected in human HepG2.2.15 cells assessed as inhibition of DNA replication; format: functional, organism-based; settings: HepG2 2.2.15
Hepatitis B virus [2] = test: Antiviral activity against HBV infected in human HepG2.2.15 cells assessed as inhibition of hepatitis B e antigen secretion by ELISA; format: functional, organism-based; settings: HepG2 2.2.15
[3] = Selectivity index, ratio of CC50 for human HepG2.2.15 cells to IC50 for HBV infected in human HepG2.2.15 cells assessed as inhibition of hepatitis B surface antigen secretion; format: functional
[4] = Cytotoxicity against human HepG2.2.15 cells by MTT assay; format: cell-based, HepG2 2.2.15
[5] = Selectivity index, ratio of CC50 for human HepG2.2.15 cells to IC50 for HBV infected in human HepG2.2.15 cells assessed as inhibition of DNA replication; format: functional
Hepatitis B virus [6] = test: Antiviral activity against HBV infected in human HepG2.2.15 cells assessed as inhibition of hepatitis B surface antigen secretion by ELISA; format: functional, organism-based; settings: HepG2 2.2.15
[7] = Selectivity index, ratio of CC50 for human HepG2.2.15 cells to IC50 for HBV infected in human HepG2.2.15 cells assessed as inhibition of hepatitis B e antigen secretion; format: functional
[8] = Octanol-water partition coefficient, log P of the compound at 30 degC by HPLC analysis; format: physicochemical
How it was run: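 Shake-flask method: solutes equilibrated between octanol and water. Compound concentration in the octanol phase determined by HPLC. LogP determined at 30 °C.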

| SMILES | IC50 (Hepatitis B virus [1]) | IC50 (Hepatitis B virus [2]) | Ratio CC50/IC50 [3] | CC50 [4] | Ratio CC50/IC50 [5] | IC50 (Hepatitis B virus [6]) | Ratio CC50/IC50 [7] | logP ([8]; read-out: logP) | logP [8] |
| --- | --- | --- | --- | --- | --- | --- | --- | --- | --- |
| C=C1CC[C@@H]2[C@](C)(COC(=O)/C=C/c3ccccc3)[C@H](O)CC[C@@]2(C)[C@@H]1/C=C/C1=CCOC1=O | 14.6 µM | 28.9 µM | 10.2 | 183 µM | 15.5 | 18 µM | 6.3 |  |  |
| C=C1CC[C@@H]2[C@](C)(COC(=O)/C=C/c3cc(OC)c(OC)c(OC)c3)[C@H](O)CC[C@@]2(C)[C@@H]1/C=C/C1=CCOC1=O | 10.3 µM | 201 µM |  | > 1710 µM | >165.1 |  | >8.5 | 1.78 |  |
| C=C1CC[C@@H]2[C@](C)(COC(=O)c3cccnc3)[C@H](O)CC[C@@]2(C)[C@@H]1/C=C/C1=CCOC1=O | 22.1 µM | 63.5 µM | 2.8 | 113 µM | 5.1 | 40 µM | 1.8 |  |  |
| C=C1CC[C@@H]2[C@](C)(COC(=O)c3ccco3)[C@H](O)CC[C@@]2(C)[C@@H]1/C=C/C1=CCOC1=O | 9.3 µM | 77.5 µM | 4.6 | 92 µM | 9.9 | 19.2 µM | 1.2 |  |  |
| C=C1CC[C@@H]2[C@](C)(COC(=O)c3cccs3)[C@H](O)CC[C@@]2(C)[C@@H]1/C=C/C1=CCOC1=O | 22.1 µM | 29.2 µM | 3.4 | 557 µM | 25.2 | 162 µM | 19.1 |  |  |
| C=C1CC[C@@H]2[C@](C)(COC(=O)c3cccs3)[C@H](OC(=O)c3cccs3)CC[C@@]2(C)[C@@H]1/C=C/C1=CCOC1=O | 185 µM | 822 µM | >1 | > 1540 µM | >8.3 | 1450 µM | >1.8 |  |  |
| C=C1CC[C@@H]2[C@](C)(COC(=O)c3cccs3)[C@H](O)CC[C@@]2(C)[C@@H]1C/C=C1\C=COC1=O | 23.5 µM | 19.7 µM | 20.3 | 2470 µM | 104.9 | 121 µM | 125 |  |  |
| C=C1CC[C@@H]2[C@](C)(COC(C)=O)[C@H](O)CC[C@@]2(C)[C@@H]1C/C=C1\C=COC1=O | 44.1 µM | 289 µM | 1.2 | 334 µM | 7.6 | 280 µM | 1.1 |  |  |
| C=C1CC[C@@H]2[C@](C)(CO)[C@H](OC(C)=O)CC[C@@]2(C)[C@@H]1C/C=C1\C=COC1=O | 44.4 µM | 241 µM | 2.7 | 872 µM | 19.6 | 318 µM | 3.6 |  |  |
| C=C1CC[C@@H]2[C@](C)(COC(C)=O)[C@H](OC(C)=O)CC[C@@]2(C)[C@@H]1C/C=C1\C=COC1=O | 39.6 µM | 260 µM | 1.2 | 297 µM | 7.6 | 251 µM | 1.1 |  |  |
| C=C1CC[C@@H]2[C@](C)(CO)[C@H](O)CC[C@@]2(C)[C@@H]1/C=C/C1=CC(CO)(CO)OC1=O | 154 µM | 860 µM | 13 | 954 µM | 6.2 | 74 µM | 1.1 |  |  |
| C=C1CC[C@@H]2[C@](C)(CO)[C@H](O)CC[C@@]2(C)[C@@H]1/C=C/C1=CCOC1=O | 22.6 µM |  |  | 197 µM | 8.7 |  |  |  | 1.44 |
| C=C1CC[C@@H]2[C@](C)(CO)[C@H](O)CC[C@@]2(C)[C@@H]1C/C=C1/C(=O)OC[C@H]1O [ANDROGRAPHOLIDE] | 54.1 µM |  |  | 198 µM | 3.7 |  |  | 0.52 |  |

From ChEMBL document CHEMBL3259753, “Synthesis, structure-activity relationships and biological evaluation of dehydroandrographolide and andrographolide derivatives as novel anti-hepatitis B virus agents” (Bioorg Med Chem Lett, 2014)
